In ChEMBL document CHEMBL5584279, “New Lipophilic Hydroxamates as Promising Trypanocidal Agents: Design, Synthesis, SAR, and Conformational Behavior Studies” (ACS Med Chem Lett, 2024):

Columns and labels:
[1] = tested on: Trypanosoma brucei; assay: Trypanocidal activity against bloodstream form of Trypanosoma brucei assessed as inhibition of parasite growth; assay type: functional, organism-based
Summary of the method: (§1)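 Bloodstream-form T. brucei were cultured in vitro at pH 7.4. Growth inhibition was expressed as IC50 and IC90, the concentrations that inhibit parasite growth by 50% and 90%. Values are the mean of triplicate experiments ± SEM.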

[2] = tested on: Trypanosoma brucei; assay: Trypanocidal activity against bloodstream form of Trypanosoma brucei 221 assessed as inhibition of parasite growth incubated for 48 hrs followed by resazurin addition and measured after 16 hrs by resazurin assay; assay type: functional, organism-based; summary of the method: as §1

Row | Compound | IC50 [1] | IC50 [2]
1 | CC1(c2ccccc2)NCC(=O)N(CC(=O)NO)C1=O (stereo not drawn) | 6970 nM | 
2 | CCCCC1(c2ccccc2)NCC(=O)N(CC(=O)NO)C1=O (stereo not drawn) | 1720 nM | 
3 | CN1CC(=O)N(CC(=O)NO)C(=O)C1(C)c1ccccc1 (stereo not drawn) | 590 nM | 
4 | CCCC1(c2ccccc2)NCC(=O)N(CC(=O)NO)C1=O (stereo not drawn) | 7250 nM | 
5 | CCCC1(c2ccccc2)C(=O)N(CC(=O)NO)C(=O)CN1C (stereo not drawn) | 1770 nM | 
6 | CC(C)C[C@@H]1NC2(CCCCCC2)C(=O)N(CC(=O)NO)C1=O |  | 99 nM
7 | CCCCC1(c2ccccc2)C(=O)N(CC(=O)NO)C(=O)CN1C (stereo not drawn) | 2650 nM | 
8 | CC1(c2ccc([N+](=O)[O-])cc2)NCC(=O)N(CC(=O)NO)C1=O (stereo not drawn) | 11700 nM | 
9 | CN1CC(=O)N(CC(=O)NO)C(=O)C1(C)c1ccc([N+](=O)[O-])cc1 (stereo not drawn) | 1220 nM | 
10 | CC1(c2ccc(F)cc2)NCC(=O)N(CC(=O)NO)C1=O (stereo not drawn) | 19100 nM | 
11 | CN1CC(=O)N(CC(=O)NO)C(=O)C1(C)c1ccc(F)cc1 (stereo not drawn) | 8160 nM | 
12 | CCCCN1CC(=O)N(CC(=O)NO)C(=O)C1(C)c1ccccc1 (stereo not drawn) | 630 nM | 
13 | CCCN1CC(=O)N(CC(=O)NO)C(=O)C1(C)c1ccccc1 (stereo not drawn) | 470 nM | 
